# Reference: ChEMBL document CHEMBL4393740, “Preparation and biological evaluation of soluble tetrapeptide epoxyketone proteasome inhibitors” (Bioorg Med Chem, 2019)
# Assays:
# [1] = target: T1, Proteasome Macropain subunit MB1 (Homo sapiens, UniProt P28074); experiment: Inhibition of human chymotrypsin-like activity of 20S proteasome using Suc-LLVY-AMC as substrate pre-incubated for 10 mins followed by substrate addition and measured after 1 hr by spectrofluorimetry; conditions: read-out: IC50
# T1 sequence (P28074 whole entry): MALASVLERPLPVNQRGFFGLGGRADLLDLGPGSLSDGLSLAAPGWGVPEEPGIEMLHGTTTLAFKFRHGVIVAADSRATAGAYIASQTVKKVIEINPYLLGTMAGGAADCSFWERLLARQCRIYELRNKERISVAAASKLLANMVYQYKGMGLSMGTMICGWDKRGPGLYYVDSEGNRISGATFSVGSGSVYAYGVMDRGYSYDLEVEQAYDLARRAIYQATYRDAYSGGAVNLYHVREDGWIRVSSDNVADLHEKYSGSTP
# [2] = Half life in rat liver microsomes at 1 uM pre-incubated for 5 mins followed by NADP+ addition and measured up to 20 mins by LC-MS analysis; assay type: ADME, Microsome
# [3] = Half life in monkey liver microsomes at 1 uM pre-incubated for 5 mins followed by NADP+ addition and measured up to 20 mins by LC-MS analysis; assay type: ADME, Macaca mulatta, Microsome; conditions: rhesus monkey
# [4] = Half life in BALB/c mouse liver microsomes at 1 uM pre-incubated for 5 mins followed by NADP+ addition and measured up to 20 mins by LC-MS analysis; assay type: ADME, Microsome
# Outline: (§1)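 Mixture held 1 µM compound, 0.5 mg/mL microsomal protein (in-house pooled Balb/c mouse or pooled human), 100 mM Tris-HCl pH 7.4, and an NADPH-generating system (5 mM isocitric acid, 0.2 U/mL isocitric dehydrogenase, 5 mM MgCl2, 1 mM NADP+). Preincubated 5 min at 37 °C, started with NADP+, sampled at 0, 5, 10, 20 min. Quenched with cold acetonitrile containing 1 µM phenytoin internal standard. Compound loss measured by LC-MS/MS. Controls omitted NADPH and/or microsomes.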
# [5] = Half life in dog liver microsomes at 1 uM pre-incubated for 5 mins followed by NADP+ addition and measured up to 20 mins by LC-MS analysis; assay type: ADME, Canis lupus familiaris, Microsome
# [6] = Half life in human liver microsomes at 1 uM pre-incubated for 5 mins followed by NADP+ addition and measured up to 20 mins by LC-MS analysis; assay type: ADME, Microsome; outline: as §1
# [7] = Intrinsic clearance in rat liver microsomes at 1 uM pre-incubated for 5 mins followed by NADP+ addition and measured up to 20 mins by LC-MS analysis; assay type: ADME, Microsome; conditions: read-out: CLH
# [8] = Intrinsic clearance in BALB/c mouse liver microsomes at 1 uM pre-incubated for 5 mins followed by NADP+ addition and measured up to 20 mins by LC-MS analysis; assay type: ADME, Microsome; conditions: read-out: CLH; outline: as §1
# [9] = Intrinsic clearance in dog liver microsomes at 1 uM pre-incubated for 5 mins followed by NADP+ addition and measured up to 20 mins by LC-MS analysis; assay type: ADME, Canis lupus familiaris, Microsome; conditions: read-out: CLH
# [10] = Intrinsic clearance in monkey liver microsomes at 1 uM pre-incubated for 5 min followed by NADP+ addition and measured up to 20 mins by LC-MS analysis; assay type: ADME, Macaca mulatta, Microsome; conditions: rhesus monkey, read-out: CLH
# [11] = Intrinsic clearance in human liver microsomes at 1 uM pre-incubated for 5 min followed by NADP+ addition and measured up to 20 mins by LC-MS analysis; assay type: ADME, Microsome; conditions: read-out: CLH; outline: as §1
# RPMI-8226 [12] = experiment: Antitumour activity against luciferase expressing human RPMI8226 cells xenografted in NOD/SCID mouse assessed as tumor growth at 2 mg/kg, iv qd for 21 days by caliper method relative to control; assay type: functional
# Outline: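 NOD/SCID mice given subcutaneous 5 × 10^6 luciferase-expressing RPMI-8226 cells. Randomized at mean tumour 100-150 mm3, n = 3 per group. Dosed i.v. 2 mg/kg QD for 3 weeks. Tumour also imaged by IVIS, ROI […] taken 3 min after D-luciferin 150 mg/kg. Caliper volume V = length×width²/2, RTV = Vt/V0. T/C% = mean RTV treated / mean RTV control × 100.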
# ARH-77 = experiment: Antitumour activity against human ARH77 cells xenografted in nude mouse assessed as tumor growth at 5mg/kg, iv dosed at day 1 ,4, 8 ,11, 15 and 18 for 3 weeks and measured every 2 days by caliper method relative to control; assay type: functional
# Outline: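 Nude mice given subcutaneous 1 × 10^7 ARH77 cells. Randomized at mean tumour 100-150 mm3 into treatment and control groups, n = 5. Dosed i.v. 5 mg/kg on days 1, 4, 8, 11, 15 and 18 for 3 weeks. Tumours sized by caliper, V = length×width²/2, RTV = Vt/V0. T/C% = mean RTV treated / mean RTV control × 100.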
# RPMI-8226 [13] = experiment: Cytotoxicity against human RPMI8226 cells assessed as cell viability measured after 72 hrs by celltiter96 aqueous cell proliferation assay; assay type: functional, cell-based; conditions: RPMI-8226, 72 h
# Outline: (§2)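 Suspension cells in log phase plated at 5000 (RPMI8226) or 10000 (U266B1) cells per well. Viability read after 72 h by MTS-type CellTiter 96 AQueous One assay on a plate reader. IC50 reported, three repeats.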
# U-266 = experiment: Cytotoxicity against human U266B1 cells assessed as cell viability measured after 72 hrs by celltiter96 aqueous cell proliferation assay; assay type: functional, cell-based; conditions: U-266, 72 h; outline: as §2
# [14] = target: Voltage-gated inwardly rectifying potassium channel KCNH2 (Homo sapiens, UniProt Q12809); experiment: Inhibition of human ERG in HEK293 cells assessed as effect on QT interval; assay type: cell-based; conditions: human, hek293
# Sequence of Voltage-gated inwardly rectifying potassium channel KCNH2 (Q12809 whole entry): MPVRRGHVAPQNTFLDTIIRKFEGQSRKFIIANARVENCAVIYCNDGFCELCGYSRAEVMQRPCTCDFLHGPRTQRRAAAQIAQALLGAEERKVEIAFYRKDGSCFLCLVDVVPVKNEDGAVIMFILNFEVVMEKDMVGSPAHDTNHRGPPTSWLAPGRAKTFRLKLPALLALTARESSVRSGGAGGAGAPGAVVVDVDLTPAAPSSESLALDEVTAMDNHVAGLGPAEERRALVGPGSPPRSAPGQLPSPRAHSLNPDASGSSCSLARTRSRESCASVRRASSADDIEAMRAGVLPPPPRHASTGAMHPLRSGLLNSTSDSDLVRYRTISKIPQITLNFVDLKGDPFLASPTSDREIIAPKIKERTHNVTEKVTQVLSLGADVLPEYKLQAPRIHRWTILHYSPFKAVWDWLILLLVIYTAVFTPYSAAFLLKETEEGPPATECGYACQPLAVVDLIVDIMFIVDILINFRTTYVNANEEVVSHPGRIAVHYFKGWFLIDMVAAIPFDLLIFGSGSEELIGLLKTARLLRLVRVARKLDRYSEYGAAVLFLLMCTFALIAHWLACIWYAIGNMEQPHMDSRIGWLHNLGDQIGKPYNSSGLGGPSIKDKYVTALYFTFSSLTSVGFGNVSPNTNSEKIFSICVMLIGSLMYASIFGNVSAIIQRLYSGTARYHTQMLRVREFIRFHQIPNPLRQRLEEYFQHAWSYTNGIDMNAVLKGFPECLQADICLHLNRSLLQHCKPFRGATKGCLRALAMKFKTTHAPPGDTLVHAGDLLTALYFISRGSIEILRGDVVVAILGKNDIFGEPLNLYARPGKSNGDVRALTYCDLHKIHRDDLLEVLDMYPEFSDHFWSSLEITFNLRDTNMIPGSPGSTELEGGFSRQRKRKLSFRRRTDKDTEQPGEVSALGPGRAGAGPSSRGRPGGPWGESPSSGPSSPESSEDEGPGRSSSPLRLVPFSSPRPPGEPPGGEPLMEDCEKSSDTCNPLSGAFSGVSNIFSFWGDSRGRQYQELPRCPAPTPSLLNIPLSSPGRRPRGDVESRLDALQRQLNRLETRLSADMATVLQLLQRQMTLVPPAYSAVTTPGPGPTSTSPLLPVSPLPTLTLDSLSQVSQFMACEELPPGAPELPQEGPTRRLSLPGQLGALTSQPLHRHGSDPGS
# [15] = Potency index, ratio of compound half life in human liver microsomes to carfilzomib half life in human liver microsomes; assay type: ADME, Microsome
smiles,measurement,setting,value
CC(C)C[C@H](NC(=O)[C@H](Cc1cscn1)NC(=O)CN1CCOCC1)C(=O)N[C@@H](Cc1ccccc1)C(=O)N[C@@H](CC(C)C)C(=O)[C@@]1(C)CO1,IC50,[1],36.8 nM
same,half-life at 1 µM,[2],1.36 min
same,half-life at 1 µM,[3],0.211 min
same,half-life at 1 µM,[4],1.1 min
same,half-life at 1 µM,[5],0.243 min
same,half-life at 1 µM,[6],1.07 min
same,microsomal CLint at 1 µM,[7],1020 µL/min/mg
same,microsomal CLint at 1 µM,[8],1250 µL/min/mg
same,microsomal CLint at 1 µM,[9],5710 µL/min/mg
same,microsomal CLint at 1 µM,[10],6560 µL/min/mg
same,microsomal CLint at 1 µM,[11],1300 µL/min/mg
same,T/C,RPMI-8226 [12],49.5%
same,T/C,ARH-77,37.6%
same,IC50,RPMI-8226 [13],27.7 nM
same,IC50,U-266,24.5 nM
same,inhibition (INH),[14],Not Active
same,Ratio,[15],4
